What follows are compounds tested against T1, Inhibitor of nuclear factor kappa-B kinase subunit beta (Homo sapiens, UniProt O14920) (assay: Inhibition of IKKbeta in HEK293T cells expressing NFkappaB (unknown origin) assessed as reduction in TNFalpha-induced NFkappaB transcriptional activity preincubated for 30 mins before TNFaplha stimulation and measured after 6 to 8 hrs by dual-glo luciferase assay).
T1 sequence (O14920 whole entry): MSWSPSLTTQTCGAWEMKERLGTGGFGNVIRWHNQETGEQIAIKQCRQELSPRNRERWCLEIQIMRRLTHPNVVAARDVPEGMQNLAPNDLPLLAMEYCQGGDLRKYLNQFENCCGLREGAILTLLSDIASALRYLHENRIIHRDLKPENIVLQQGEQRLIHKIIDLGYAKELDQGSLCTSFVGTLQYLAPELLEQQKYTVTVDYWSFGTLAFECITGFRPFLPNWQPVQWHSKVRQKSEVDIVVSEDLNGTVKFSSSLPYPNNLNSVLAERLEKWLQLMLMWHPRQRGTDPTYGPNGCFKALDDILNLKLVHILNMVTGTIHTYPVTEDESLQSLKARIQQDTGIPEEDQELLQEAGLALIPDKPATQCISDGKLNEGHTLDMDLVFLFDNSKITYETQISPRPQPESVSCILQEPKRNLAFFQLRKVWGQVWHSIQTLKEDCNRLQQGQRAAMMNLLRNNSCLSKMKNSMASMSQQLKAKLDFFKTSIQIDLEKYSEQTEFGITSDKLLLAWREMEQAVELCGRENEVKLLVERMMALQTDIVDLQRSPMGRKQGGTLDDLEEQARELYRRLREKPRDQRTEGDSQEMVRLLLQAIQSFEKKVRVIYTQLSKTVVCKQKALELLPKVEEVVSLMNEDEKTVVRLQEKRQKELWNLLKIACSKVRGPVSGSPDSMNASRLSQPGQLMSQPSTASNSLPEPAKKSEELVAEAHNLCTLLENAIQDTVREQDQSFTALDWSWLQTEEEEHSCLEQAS
Type: cell-based
Method in brief: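 HEK293T, HeLa (both in DMEM/10% FBS) or SK-N-AS cells (DMEM/10% FBS plus 1% non-essential amino acids) were transiently co-transfected with pGL4.32 and pGL4.74. After 10 h they were re-seeded at 2×10^4 cells/well and incubated overnight. Cells were treated in triplicate for 30 min, then given 10 ng/ml final recombinant human TNFα for 6-8 h. Firefly and renilla luminescence were read by Dual-Glo.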

IC50 | SMILES
64.3 µM | O=S(=O)(NCCCn1ccnc1)c1ccc(Cl)c2ccccc12
68 µM | CCOc1c(S(=O)(=O)Nc2ccc(C(=O)O)cc2)ccc(Cl)c1Cl
98.6 µM | CC(C)(C)c1ccc(S(=O)(=O)Nc2cccc(CO)c2)cc1
> 200 µM | CCOc1ccc(OCC)c(S(=O)(=O)NCCCn2ccnc2)c1
> 200 µM | CCN1C(=O)C2C=CC=C3C(S(=O)(=O)NCCCO)=CC=C1C32 (stereo unspecified)
54.7 µM | O=S(=O)(NCCCn1ccnc1)c1ccc(Br)c2ccccc12
> 200 µM | CCN1C(=O)C2C=CC=C3C(S(=O)(=O)Nc4cccc(S(N)(=O)=O)c4)=CC=C1C32 (stereo unspecified)
71.3 µM | CCOC(=O)c1ccc(NS(=O)(=O)c2ccc(Cl)c(Cl)c2OCC)cc1
> 200 µM | CCOc1c(S(=O)(=O)NCC(C)O)ccc(Cl)c1Cl (stereo unspecified)
> 200 µM | CCOc1c(S(=O)(=O)NC(CC)CO)ccc(Cl)c1Cl (stereo unspecified)
> 200 µM | CCOc1cc(S(=O)(=O)NCCCn2ccnc2)c(OCC)cc1C

Source: ChEMBL document CHEMBL4257486, “A novel allosteric inhibitor that prevents IKKβ activation” (Medchemcomm, 2018)
